Results published in ChEMBL document CHEMBL1155482, “Synthesis, anticancer activity and apoptosis inducing ability of anthranilamide-PBD conjugates” (2010).
Where a name gives a salt, the structure may show the parent alone. The source made the active and inactive calls. The calls are words filed in the database; no cut-off is given here.

Columns and labels:
KB = test: Cytotoxicity against human KB cells after 48 hrs by SRB assay; type: functional
Outline: (§1)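 Sulforhodamine B assay estimating cell density from cellular protein content, run on human cancer lines of lung, breast, oral, colon, cervix, ovary and prostate origin, with GI50 values derived.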

MCF7 = test: Cytotoxicity against human MCF7 cells after 48 hrs by SRB assay; type: functional; settings: MCF7, 48 h; outline: as §1
SiHa = test: Cytotoxicity against human SiHa cells after 48 hrs by SRB assay; type: functional; outline: as §1
COLO 205 = test: Cytotoxicity against human COLO205 cells after 48 hrs by SRB assay; type: functional; settings: COLO 205, 48 h; outline: as §1
A-375 [1] = test: Cell cycle arrest in human A375 cells assessed as accumulation at S phase at 1 uM by FACS analysis; type: functional
Outline: (§2)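 A375 cells were exposed to compound for 24 h, and cell cycle distribution was measured by FACS. The sub-G1 peak (labelled G0) was scored as the apoptotic cell percentage and compared with untreated control cells.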

A549 = test: Cytotoxicity against human A549 cells after 48 hrs by SRB assay; type: functional; settings: A549, 48 h; outline: as §1
A-375 [2] = test: Induction of apoptosis in human A375 cells assessed as caspase 3 activation at 1 uM after 24 hrs by fluorimetry; type: functional, cell-based
Outline: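 Caspase-3 activity in treated A375 cells was measured by fluorimetry relative to untreated cells.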

A-375 [3] = test: Cell cycle arrest in human A375 cells assessed as accumulation at G0/G1 phase at 1 uM by FACS analysis; type: functional; outline: as §2
HOP-62 = test: Cytotoxicity against human HOP62 cells after 48 hrs by SRB assay; type: functional; settings: HOP-62, 48 h; outline: as §1
PC-3 = test: Cytotoxicity against human PC3 cells after 48 hrs by SRB assay; type: functional; settings: PC-3, 48 h; outline: as §1
A-375 [4] = test: Induction of apoptosis in human A375 cells assessed as cells in dub G1 phase at 1 uM after 24 hrs by FACS analysis; type: functional; outline: as §2
[5] = Cytotoxicity against human DWD cells after 48 hrs by SRB assay; type: functional; outline: as §1
ZR-75-1 = test: Cytotoxicity against human ZR-75-1 cells after 48 hrs by SRB assay; type: functional; settings: ZR-75-1, 48 h; outline: as §1
[6] = Cytotoxicity against human Gurav cells after 48 hrs by SRB assay; type: functional; outline: as §1
A2780 = test: Cytotoxicity against human A2780 cells after 48 hrs by SRB assay; type: functional; settings: A2780, 48 h; outline: as §1
A-375 [7] = test: Cell cycle arrest in human A375 cells assessed as accumulation at G2/M phase at 1 uM by FACS analysis; type: functional; outline: as §2
A-375 [8] = test: Antitumor activity against human A375 cells assessed as cell viability at 1 uM after 24 hrs by MTT assay; type: functional, cell-based

For `COc1cc2c(cc1OCCCCCN1CCN(C(=O)c3ccccc3NCc3coc4ccccc4c3=O)CC1)N=C[C@@H]1CCCN1C2=O`, the GI50 (KB) was 150 nM, the GI50 (MCF7) was 140 nM and the GI50 (SiHa) was 130 nM. The GI50 (COLO 205) was 2400 nM, the Activity (A-375 [1]) was 13.34% and the GI50 (A549) was 160 nM. The Activity (A-375 [2]) was “Active”, the Activity (A-375 [3]) was 81.9% and the GI50 (HOP-62) was 1800 nM. For the same molecule, the GI50 (PC-3) was 140 nM, the Activity (A-375 [4]) was 3.483% and the GI50 [5] was 160 nM. For the same molecule, the GI50 (ZR-75-1) was 160 nM, the GI50 [6] was 170 nM and the GI50 (A2780) was 180 nM. For the same molecule, the Activity (A-375 [7]) was 6.68% and the Activity (A-375 [8]) was “Active”.
`COc1cc2c(cc1OCCCCCN1CCN(C(=O)c3cc(Cl)ccc3NCc3coc4ccccc4c3=O)CC1)N=C[C@@H]1CCCN1C2=O` gave a GI50 (KB) of 160 nM, a GI50 (MCF7) of 150 nM and a GI50 (SiHa) of 160 nM. For the same molecule, the GI50 (COLO 205) was 2300 nM, the GI50 (A549) was 170 nM and the GI50 (HOP-62) was 1800 nM. The GI50 (PC-3) was 160 nM, the GI50 [5] was 170 nM and the GI50 (ZR-75-1) was 160 nM. It also gave a GI50 [6] of 170 nM and a GI50 (A2780) of 180 nM.
Molecule `COc1cc2c(cc1OCCCCCCN1CCN(C(=O)c3ccccc3NCc3cc(OC)c(OC)c(OC)c3)CC1)N=C[C@@H]1CCCN1C2=O` has a GI50 (KB) of 150 nM, a GI50 (MCF7) of 140 nM and a GI50 (SiHa) of 1800 nM. For the same molecule, the GI50 (COLO 205) was 160 nM, the GI50 (A549) was 180 nM and the GI50 (HOP-62) was 1900 nM. The GI50 (PC-3) was 160 nM, the GI50 [5] was 150 nM and the GI50 (ZR-75-1) was 180 nM. It also gave a GI50 [6] of 170 nM and a GI50 (A2780) of 170 nM.
With `COc1cc2c(cc1OCCCN1CCN(C(=O)c3ccccc3NCc3ccncc3)CC1)N=C[C@@H]1CCCN1C2=O` the GI50 (KB) was 150 nM, the GI50 (MCF7) was 130 nM and the GI50 (SiHa) was 1800 nM. The GI50 (COLO 205) was 190 nM, the GI50 (A549) was 2000 nM and the GI50 (HOP-62) was 2200 nM. For the same molecule, the GI50 (PC-3) was 1800 nM, the GI50 [5] was 170 nM and the GI50 (ZR-75-1) was 180 nM. For the same molecule, the GI50 [6] was 180 nM and the GI50 (A2780) was 190 nM.
Molecule `COc1cc2c(cc1OCCCN1CCN(C(=O)c3ccccc3NCc3ccc4ccccc4c3)CC1)N=C[C@@H]1CCCN1C2=O` has a GI50 (KB) of 150 nM, a GI50 (MCF7) of 140 nM and a GI50 (SiHa) of 160 nM. The GI50 (COLO 205) was 180 nM, the Activity (A-375 [1]) was 6.32% and the GI50 (A549) was 170 nM. The Activity (A-375 [2]) was “Active”, the Activity (A-375 [3]) was 83.66% and the GI50 (HOP-62) was 1700 nM. For the same molecule, the GI50 (PC-3) was 140 nM, the Activity (A-375 [4]) was 5.486% and the GI50 [5] was 140 nM. For the same molecule, the GI50 (ZR-75-1) was 150 nM, the GI50 [6] was 170 nM and the GI50 (A2780) was 170 nM. For the same molecule, the Activity (A-375 [7]) was 6.32% and the Activity (A-375 [8]) was “Active”.
`O=C(c1ccccc1NCc1coc2ccccc2c1=O)N1CCNCC1` showed an Activity (A-375 [1]) of 18.53%, an Activity (A-375 [3]) of 68.39% and an Activity (A-375 [4]) of 1.15%. For the same molecule, the Activity (A-375 [7]) was 15.45% and the Activity (A-375 [8]) was “Active”.
`O=C(c1ccccc1NCc1ccc2ccccc2c1)N1CCNCC1` showed an Activity (A-375 [1]) of 14.56%, an Activity (A-375 [3]) of 72.22% and an Activity (A-375 [4]) of 1.233%. The Activity (A-375 [7]) was 14.78% and the Activity (A-375 [8]) was “Active”.
In the case of `COc1cccc2c1C(=O)c1c(O)c3c(c(O)c1C2=O)C[C@@](O)(C(=O)CO)C[C@@H]3O[C@H]1C[C@H](N)[C@H](O)[C@H](C)O1` [DOXORUBICIN HYDROCHLORIDE], the GI50 (KB) is reported as 170 nM, the GI50 (MCF7) is reported as 170 nM and the GI50 (SiHa) is reported as 170 nM. It also gave a GI50 (COLO 205) of 140 nM, a GI50 (HOP-62) of 140 nM and a GI50 [5] of 100 nM. For the same molecule, the GI50 [6] was 170 nM and the GI50 (A2780) was 160 nM.
